Rows were chosen to be rich in hits. Some 2.6% of all compounds tested hit in one or more screens of this group.
GRK2 aptamer HTS: blocks RNA aptamer binding to human GRK2; P25098; bead flow cytometry, FAM-aptamer displacement from GRK2; inhibition of aptamer binding, % at 10 µM; hit rate 0.59% among 330,000;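 active = inhibition of aptamer binding above 40%, roughly 3 SD of noise, on plates passing a quality check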;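 also: median bead fluorescence of bound FAM aptamer so fluorescent compounds give negative values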
T cell HTS: modulates CD8 T cell binding to vesicles | 2C CD8+ T cell-vesicle binding, flow cytometry; active compounds read low | response (vesicle binding), % at 7 µM | AID 2052 | hit rate 0.068% among 330,000;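 active = response, share of CD8 T cells binding vesicles, and their 90th percentile fluorescence all below set limits, cut at about 80% in these data, passing the limit was not always enough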;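 also: values below 100% mean blocked vesicle binding to the CD8+ T cells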
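Material: 2C TCR transgenic mouse naive CD8+ T cells, MACS-purified. Also added: QL9-charged Drosophila Ld/ICAM-1/B7-1 vesicles. Timing: binding 1.5 h at 37 °C. Measured by: high-throughput flow cytometry with anti-B7-1 and anti-CD8 staining. Read-out: percent CD8+ FL2 mean versus row control. Controls: Unloaded micro-vesicles (low), QL9 vesicles with 0.7% DMSO (high).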
SKN-1 inh: blocks SKN-1 activity in C. elegans | C. elegans VP596 Pgst-4::GFP/RFP ratio, acrylamide-induced, 24 h | inhibition, % at 21.8 µM | hit rate 0.49% among 360,000 | AID 624304;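 active = interference check ratio from 0.5 to 1.5 plus GFP to RFP signal ratio inhibition reaching or exceeding a fixed threshold, cut at about 30% in these data, passing the limit was not always enough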
Rce1 inhib: yeast Ras-converting enzyme inhibition; yeast membranes, quenched prenylated peptide cleavage fluorescence; calls only; hit rate 0.27% among 290,000; AID 2563;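 active = fall in fluorescence gain of 50% or more versus controls, with final raw signal at or below 3038400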
Myeloid diff MLP: promotes myeloid progenitor differentiation | hit rate 1% among 360,000 | ER-HoxA9 myeloid progenitors, lysozyme-GFP differentiation, flow cytometry | calls only at 10 µM;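 active = normalized GFP-positive differentiation at or above the plate's own cutoff, the solvent-only control mean plus 3 SD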;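 also: cells exposed to compound for four days before flow analysis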
Rin1-Abl PPI inh: blocks binding of human Rin1 to Abl | P00519+Q13671 | TR-FRET Rin1/Abl binding, biochemical | inhibition, % at 7.35 µM | hit rate 0.4% among 360,000; in the data active = inhibition above about 5%, passing the limit was not always enough
Myeloid diff: promotes myeloid progenitor differentiation | shares compounds with Myeloid diff MLP | ER-HoxA9 myeloid progenitors, GFP/Mac1 double-positive flow | calls only | hit rate 2% among 2,300 | AID 651706;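 active = share of green or green-and-red cells above 9 and 9% in run 1 or 4 and 3% in run 2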
GFP autofluor: flagged as fluorescent in myeloid differentiation counter-screen; shares compounds with Myeloid diff MLP; ER-HoxA9 myeloid progenitors, no estrogen, GFP autofluorescence flow cytometry; vehicle wells 0%, positive control 100%; fluorescence response, % (test concentration not listed); hit rate 7.4% among 2,300; AID 651707;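 active = over 5% cells positive for green fluorescent reporter, or over 2% positive for both it and APC stain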
Large screens that a line does not name were inactive (follow-up assays come after a bar, where shown).

CCN(CC)C(=O)C1=C(C)N(CCC2=CCCCC2)C(=O)C(CC(=O)NCCN2CCOCC2)C1 (centres undefined)	none (no result: GRK2 aptamer HTS, T cell HTS, Rce1 inhib)
CC(C)C[C@@H](CN1CCCC1CN1C(=S)NC[C@@H]1Cc1ccc(O)cc1)N1C[C@H](Cc2ccc(O)cc2)N(CC2CCCCC2)C1=S (some centres undefined)	none (no result: GRK2 aptamer HTS, T cell HTS, Rce1 inhib)
O=[N+]([O-])c1cccc(/C=C/c2nc(C=Nc3ccc4ccccc4c3)c(O)o2)c1	Myeloid diff MLP active (no result: Rce1 inhib) | Myeloid diff inactive | GFP autofluor 5.7
CC(CCc1ccco1)NC(=O)Cn1nc(Cc2ccncc2)c2ccccc2c1=O (centres undefined)	none | Myeloid diff inactive | GFP autofluor inactive
CC(C)N=C(N)N=C(N)Nc1ccc(Cl)cc1	none (no result: Rce1 inhib)
COc1cccc(N2CCN(S(=O)(=O)c3ccc4ccccc4c3)CC2)c1	none (no result: GRK2 aptamer HTS, T cell HTS, Rce1 inhib) | Myeloid diff inactive | GFP autofluor inactive
O=C(NCCO)C(=O)NCC1OCCCN1S(=O)(=O)c1ccc2c(c1)OCCO2 (centres undefined)	none
O=C(CSc1nc(-c2ccccc2Cl)ns1)Nc1ccc2c(c1)OCO2	Myeloid diff MLP active | Myeloid diff inactive | GFP autofluor inactive
Cc1ccccc1-c1cc(C(=O)NCc2ccc(OC(F)(F)F)cc2)n(CC2CC(c3cccnc3)=NO2)n1 (centres undefined)	none (no result: Rce1 inhib)
COc1cc(NC(=O)c2cccc3c(-c4cnn(C)c4)coc23)cc(OC)c1OC	Myeloid diff MLP active (no result: GRK2 aptamer HTS, T cell HTS, Rce1 inhib) | Myeloid diff inactive | GFP autofluor 25.5
O=C(Nc1cccc(NC(=O)c2nccc3ccccc23)c1)c1ccco1	Myeloid diff MLP active (no result: Rce1 inhib) | Myeloid diff inactive | GFP autofluor inactive
CCOC(=O)c1cc(=O)[nH]c2ccccc12	none
CCOc1ccc(CCNc2nc3ccc(C)cc3n3cnnc23)cc1OCC	none
Cc1ccc(CSCC(=O)N2CCN(c3ccc(F)cc3)CC2)cc1	none | Myeloid diff inactive | GFP autofluor inactive
CCCSC1=C(C#N)C(c2cc(OC)ccc2OC)CC(=O)N1 (centres undefined)	none | Myeloid diff inactive | GFP autofluor inactive
O=C(NC1CCS(=O)(=O)C1)c1ccccc1Cl (centres undefined)	none (no result: Rce1 inhib)
O=C1CCCN1CCCNS(=O)(=O)c1ccc(Cl)c(C(=O)N2CCOCC2)c1	none | Myeloid diff inactive | GFP autofluor inactive
Cc1cc(OCc2cc(C(=O)N(C)C3CCOC3)no2)cc(C)c1Cl (centres undefined)	none
Cc1ccc(NC2=NCCCCC2)cc1C	Myeloid diff MLP active (no result: Rce1 inhib) | Myeloid diff inactive | GFP autofluor inactive
COc1cccc(C(CNC(=O)c2ccc(Cl)c(S(=O)(=O)N3CCCC3)c2)N(C)C)c1 (centres undefined)	none (no result: Rce1 inhib)
Cc1ccc(S(=O)(=O)c2cc(OC(=O)c3ccco3)ccc2OC(=O)c2ccco2)cc1	none
Cc1ccc(/C=N/Nc2nc3ccccc3s2)o1	none | Myeloid diff inactive | GFP autofluor inactive
CCC(C)(C)C1CCC2(CC1)NC(=O)N(CC(=O)Nc1cc(C(F)(F)F)ccc1N1CCOCC1)C2=O (centres undefined)	none
NNc1nc2cccnc2n(CCNc2ncc(C(F)(F)F)cc2Cl)c1=O	none | Myeloid diff inactive | GFP autofluor inactive
Cc1ccc(S(=O)(=O)N2CCN(C(=O)CN3CCN(c4ccc(O)cc4)CC3)CC2)cc1	Myeloid diff MLP active (no result: GRK2 aptamer HTS, T cell HTS, Rce1 inhib) | Myeloid diff inactive | GFP autofluor inactive
CCCCC(CC)Cn1c(N)c(C#N)c2nc3ccccc3nc21 (centres undefined)	none
NS(=O)(=O)c1ccc(Nc2ncccc2[N+](=O)[O-])cc1	Myeloid diff MLP active | Myeloid diff inactive | GFP autofluor inactive
CCC(=O)N(CCC(c1ccc(C)cc1)c1ccco1)Cc1ccco1 (centres undefined)	none | Myeloid diff inactive | GFP autofluor inactive
CCC1(OC(=O)CN(C)C)C(=O)OCc2c1cc1n(c2=O)Cc2cc3c(N)cccc3nc2-1 (centres undefined)	none (no result: GRK2 aptamer HTS, T cell HTS, Rce1 inhib, Myeloid diff MLP)
CCOc1ccccc1NC(=O)CCNS(=O)(=O)c1ccccc1	Myeloid diff MLP active | Myeloid diff inactive | GFP autofluor inactive
COc1ccc(Cn2c(=O)oc3ccc(C)cc32)cc1OC	Myeloid diff MLP active | Myeloid diff inactive | GFP autofluor inactive
COc1cc(C2Nc3ccccc3NC3=C2C(=O)CC(C)(C)C3)cc(OC)c1OC(C)=O (centres undefined)	none
O=C(Cn1cccc1C(=O)c1ccccc1)NCc1cccs1	none | Myeloid diff inactive | GFP autofluor inactive
CC(=O)c1c(C)[nH]c(C(=O)OCC(=O)N2CCc3ccccc3C2)c1C	none (no result: Rce1 inhib)
CC(C)C1C(=O)N(Cc2cn(CCC3OCCCO3)nn2)CCS(=O)(=O)N1Cc1ccc(-c2cccc(CO)c2)cc1 (centres undefined)	none (no result: GRK2 aptamer HTS, T cell HTS, Rce1 inhib) | Myeloid diff inactive | GFP autofluor inactive
Cc1cc(C)c(S(=O)(=O)N2CCN(C3CC(=O)N(c4ccccc4Cl)C3=O)CC2)c(C)c1 (centres undefined)	none (no result: Rce1 inhib)
O=C(CSc1nnc(-c2ccc3c(c2)OCO3)o1)Nc1c(F)cccc1F	none (no result: Rce1 inhib)
COC(=O)COc1ccc(S(=O)(=O)Nc2ccc3c(c2)OCO3)cc1Cl	Myeloid diff MLP active | Myeloid diff inactive | GFP autofluor inactive
COc1ccc(CNc2ccc3c(c2)CCC3)cc1Br	none
Brc1ccc(-c2noc3c2-c2nc(C4CCCCC4)sc2CC3)cc1	none
CCOc1ccc(CN(C)CC(=O)Nc2cccc3ccccc23)cc1OC	none | Myeloid diff inactive | GFP autofluor inactive
Cc1cccc(Cl)c1OCCCCn1ccnc1	Myeloid diff MLP active | Myeloid diff inactive | GFP autofluor inactive
CCNC(=S)N(CCc1c(C)[nH]c2ccccc12)Cc1cc(OC)c(OC)c(OC)c1	none | Myeloid diff inactive | GFP autofluor inactive
Nc1nc(SCc2ccccc2)c2ncn(C3CCCO3)c2n1 (centres undefined)	none (no result: GRK2 aptamer HTS, T cell HTS, Rce1 inhib) | Myeloid diff inactive | GFP autofluor inactive
CC1CCCN(C(=O)COC(=O)Cc2c[nH]c3ccccc23)C1 (centres undefined)	none (no result: Rce1 inhib)
COc1ccc(/C=C2\C(=O)NCC(=O)N2Cc2ccccc2)cc1	Myeloid diff MLP active | Myeloid diff inactive | GFP autofluor inactive
COc1ccc2cc(CN(CC3CCCO3)S(=O)(=O)c3ccccc3)c(=O)[nH]c2c1 (centres undefined)	Myeloid diff MLP active | Myeloid diff inactive | GFP autofluor inactive
OC(CNc1ccccc1)COc1ccc(OCC(O)CNc2ccccc2)cc1 (centres undefined)	Myeloid diff MLP active | Myeloid diff inactive | GFP autofluor inactive
CC(=O)c1ccccc1OC(=O)c1ccco1	Myeloid diff MLP active | Myeloid diff inactive | GFP autofluor inactive
O=c1oc(-c2ccc(Br)cc2)nc2ccccc12	none
CN1C(=O)c2ccccc2Cc2c(NCc3ccccc3)ncnc21	none (no result: GRK2 aptamer HTS, T cell HTS, Rce1 inhib)
